Only some compounds are listed: those with a hit (about 2.6% of all), similar ones and a draw of the others.
E-sel inducer: E-selectin induction on HUVECs; P16581; HUVEC E-selectin immunofluorescence imaging; normalized: neutral wells 0, TNF-alpha wells 100; activation, % at 7.58 µM; 260,000 tested, 0.37% active; AID 686992;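 active = mean E-selectin-positive cell signal at least 10% of the positive control, reached in at least 60% of replicates, without over 20% cell loss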
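assay system = HUVEC, human umbilical vein endothelial cells | input = 3,000 HUVEC seeded per well | medium = EGM-2 growth medium on 0.1% gelatin-coated wells | dosing = one compound dose added by pin transfer | signal = immunofluorescence imaging | read-out basis = % PE-positive cells | control set = TNF-alpha, DMSO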
miR-122 sensor: inhibitors of miR-122 in Huh7 cells | Huh7 miR-122 Renilla luciferase sensor, 48 h; neutral wells = 0, positive control = 100 | activation (reporter increase), % at 12.5 µM | 340,000 tested, 0.3% active;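 active = mean replicate activation score at least 90 and every replicate individually at or above 90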;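 also: higher luciferase means less miR-122 activity so hits act as miR-122 inhibitors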
ERAP1 inh: blocks human ERAP1 aminopeptidase activity. Q9NZ08. 340,000 tested, 0.15% active. recombinant ERAP1, Leu-AMC fluorescence, 60 min. inhibition, % at 10.7 µM;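 active = mean replicate inhibition of at least 30%, or all replicates individually reaching that 30% level; inactive = mean below 30% and not every replicate reaching it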;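 also: 0% = neutral control wells and 100% = L-leucinethiol positive control wells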
Target sequence (Q9NZ08 whole entry, looked up): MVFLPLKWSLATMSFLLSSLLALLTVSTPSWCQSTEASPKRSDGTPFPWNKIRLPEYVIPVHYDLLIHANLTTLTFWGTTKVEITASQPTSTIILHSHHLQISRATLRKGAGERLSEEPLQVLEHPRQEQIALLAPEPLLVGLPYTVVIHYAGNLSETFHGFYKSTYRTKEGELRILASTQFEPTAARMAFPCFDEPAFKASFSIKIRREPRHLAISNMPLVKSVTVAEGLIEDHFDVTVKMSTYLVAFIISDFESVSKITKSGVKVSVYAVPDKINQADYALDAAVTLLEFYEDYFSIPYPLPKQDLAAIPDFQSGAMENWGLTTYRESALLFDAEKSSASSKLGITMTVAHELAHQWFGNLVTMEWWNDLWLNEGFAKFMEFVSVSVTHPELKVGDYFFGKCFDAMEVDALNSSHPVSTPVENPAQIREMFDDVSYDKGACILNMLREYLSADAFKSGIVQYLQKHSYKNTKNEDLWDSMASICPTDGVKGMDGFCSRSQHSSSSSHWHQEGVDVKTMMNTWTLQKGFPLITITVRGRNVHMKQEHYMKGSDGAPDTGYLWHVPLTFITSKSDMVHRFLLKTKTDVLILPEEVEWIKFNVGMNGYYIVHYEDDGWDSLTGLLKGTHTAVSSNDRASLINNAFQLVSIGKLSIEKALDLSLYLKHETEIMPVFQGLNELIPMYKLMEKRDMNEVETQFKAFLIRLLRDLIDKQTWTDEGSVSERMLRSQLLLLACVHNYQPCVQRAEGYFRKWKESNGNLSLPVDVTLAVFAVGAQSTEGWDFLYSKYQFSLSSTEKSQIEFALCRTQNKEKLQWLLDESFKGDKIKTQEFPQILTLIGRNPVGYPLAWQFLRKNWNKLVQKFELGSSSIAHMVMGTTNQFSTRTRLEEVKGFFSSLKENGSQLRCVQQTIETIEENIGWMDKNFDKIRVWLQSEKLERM
GSIS activator: primary screen for activators of insulin secretion dependent on glucose, INS-1E cells, GLuc reporter luminescence; activation, % at 16.6 µM; INS-1E GLuc reporter insulin secretion, 2-3 h; 370,000 tested, 0.61% active;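 active = lowest replicate activation of at least 40%, so every replicate reaches that level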;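 also: 0% = median of neutral control wells and 100% = median of IBMX positive control wells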
DENV2 CPE rescue: protects cells from dengue virus 2 cytopathic effect | DENV2-infected cells, cytopathic effect rescue, plate reader | CPE inhibition, % at 9.99 µM | 350,000 tested, 1.7% active; in the data active = CPE inhibition above about 20%, passing the limit was not always enough; tested in BHK-21 cells;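 also: 0% = median of neutral control wells and 100% = median of positive control wells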
F508del corr: CFTR F508del correction in bronchial cells | CFBE cells, YFP halide quenching; stimulated with forskolin plus potentiator P3; % fluorescence drop versus neutral controls | activity (quench increase), % at 7.58 µM | 350,000 tested, 0.36% active | AID 720511;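 active = mean added fluorescence quench of at least 8% versus neutral control, with both replicates also reaching 8%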;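 also: cells transiently co-express mutant CFTR-F508del with the halide-sensitive YFP; corrector assay measuring rescue of mutant channel to the surface after 24 h compound exposure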
* marks the source's active call; other numbers are inactive results; . = not tested or not shown; ! = repeats disagree; [ ] = dose if it differs, or a comment.

SMILES	E-sel inducer	miR-122 sensor	ERAP1 inh	GSIS activator	DENV2 CPE rescue	F508del corr
O=C(c1ccc2c(c1)OCO2)N1CC2(C1)[C@H](c1ccccc1)[C@@H](CO)N2C(=O)C1CCC1	-0.3	.	1.3	13.2	43.5*	-2.4
Cc1ccc(C(C)C)c(OCCNCCc2ccccc2)c1	.	-1.9	3.3	137.2*	-4.9	2.4
Cc1noc(C)c1NC(=O)Nc1ccc2c(c1)C(=O)N([C@H](C)CO)C[C@H](C)[C@H](CN(C)Cc1ccc(Cl)c(Cl)c1)OCCCC[C@H](C)O2	0.0	-3.6[16.7 µM]	-3.4	-8.5	26.6*	-0.7
CO[C@@H]1CN(C)C(=O)c2cc(NC(=O)c3ccccc3F)ccc2OC[C@@H](C)N(CC2CC2)C[C@@H]1C	-0.1	.	-4.2	6.8	1.2	-0.2
COc1ccc(S(=O)(=O)Nc2ccc3c(c2)C(=O)N([C@@H](C)CO)C[C@H](C)[C@@H](CN(C)CC2CC2)O3)cc1	0.1	.	0.4	5.0	-5.4	1.1
O=C(NC1CCCC1)c1ccccc1OCc1ccccc1	1.6	12.5	-2.3	4.8	0.1	-2.7
CCN1CCN(C2=C(NS(=O)(=O)c3ccc(NC(C)=O)cc3)C(=O)c3ccccc3C2=O)CC1	.	16.0	0.9	3.1	7.8	-0.7
Cc1ccc(S(=O)(=O)NC(=O)C2(C)CCN2C(=O)c2ccc(C(F)(F)F)nc2C)cc1 (stereo not drawn)	0.0	0.3	-3.2	1.5	51.4*	0.0
CCOC(=O)C1CCCN(C(=O)c2cc(S(=O)(=O)N(C)C)ccc2N2CCCC2)C1 (stereo not drawn)	428.1*	11.1	1.5	-2.2	-0.9	2.6
COC(=O)C1=COC(OC2OC(CO)C(O)C(O)C2O)C2C(C)CC(=O)C12 (stereo not drawn)	.	0.6	1.9	-0.4	-6.3	-2.7
Cc1noc(C)c1S(=O)(=O)Nc1ccc2c(c1)CC(=O)N([C@H](C)CO)C[C@H](C)[C@@H](CN(C)C(=O)Nc1cccc3ccccc13)O2	305.3*	.	-5.4	-1.0	-3.9	-4.0
c1ccc(Cn2nnc3c(NCc4ccc5c(c4)OCO5)nc(C4CC4)nc32)cc1	.	1.3	.	.	.	.
CC(C)(C)OC(=O)NCCCCCO	0.4	1.6	-1.3	.	7.6	7.0
COc1cc2c(c(OC)c1OC)-c1ccc(SC)c(=O)cc1C(NC(=O)c1ccccc1)CC2 (stereo not drawn)	0.2	63.3	0.8	-4.5	11.2	0.2
Cc1ccc(SCC(=O)OC(C)C(=O)NCc2ccccc2)cc1 (stereo not drawn)	1.6	.	-1.4	-1.3	64.4*	-0.8
CC(O)CSc1nc2c(c(=O)[nH]c(=O)n2C)n1Cc1ccccc1 (stereo not drawn)	1.6	-5.1	3.2	44.0	13.4	-2.5
CCCNc1nc2nc3ccccn3c(=O)c2cc1C(=O)NCCN1CCOCC1	.	6.2	57.7*	11.5	1.1	-3.1
O=C(Nc1ccc2nc3n(c(=O)c2c1)CCCC3)c1ccccc1F	-0.1	-9.0	-3.1	9.8	38.6*	2.8
C[C@@H]1CCCCO[C@H](CN(C)C(=O)Nc2ccc(C(F)(F)F)cc2)[C@H](C)CN([C@@H](C)CO)C(=O)c2cc(NS(=O)(=O)c3ccc(F)cc3)ccc2O1	.	1.2[16.7 µM]	-1.5	18.6	98.0*	3.2
Cc1noc(C)c1NC(=O)N(C)C[C@H]1Oc2ccc(NS(=O)(=O)c3ccc(F)cc3)cc2CC(=O)N([C@H](C)CO)C[C@H]1C	1.0	9.5[16.7 µM]	-0.1	10.4	7.0	-1.0
CCN(C[C@H]1N[C@@](Cc2ccccc2)(C(=O)OC)[C@H]2C(=O)N(C)C(=O)[C@@H]12)S(=O)(=O)c1ccc(OC(F)(F)F)cc1	.	5.7	-3.9	.	83.5*	3.4
CCCNC(=O)N1C[C@@H](C)[C@@H](OC)CN(C)C(=O)c2cc(NC(=O)C3CCC3)ccc2OC[C@@H]1C	-0.1	4.3[16.7 µM]	.	9.4	.	0.5
Cc1cc(C)c(NC(=S)N(Cc2cccnc2)Cc2ccco2)c(C)c1	1.4	-2.7	-0.2	-22.4	48.8*	3.4
CCOc1c(N2CC(C)OC(C)C2)c(=O)c1=O (stereo not drawn)	.	-3.4	3.1	4.1	-6.0	-0.5
Cc1ccc2c(CN3CCCCC3)cc(=O)oc2c1C	.	-4.0	0.4	3.1	-1.3	-0.7
SMILES	E-sel inducer	miR-122 sensor	ERAP1 inh	GSIS activator	DENV2 CPE rescue	F508del corr
CCOC(=O)C1CCN(C(=O)c2cc(S(=O)(=O)N(C)C)ccc2N2CCCC2)CC1	.	4.6	1.7	-20.4	0.6	-2.5
COCC(=O)Nc1ccc2c(c1)OC[C@H](C)N(C(C)=O)C[C@H](C)[C@@H](OC)CN(C)C2=O	0.1	.	1.9	-0.6	-10.7	0.0
CO[C@H]1CN(C)C(=O)c2ccc(NC(=O)Nc3cccc(F)c3)cc2OC[C@H](C)N(C(=O)Nc2c(C)noc2C)C[C@H]1C	-0.2	.	1.1	-4.5	6.1	-0.8
CCc1ccc(C(C(=O)NC2CCCCC2)N(C(=O)c2csnn2)C2CC2)cc1 (stereo not drawn)	39.1*	-3.1	-1.5	4.6	-4.0	-1.6
CN1C(=O)c2cc(NC(=O)c3cccc(F)c3)ccc2OC[C@@H]2O[C@H](CC(=O)N3CCc4ccccc4C3)CC[C@H]21	0.2	4.4[16.7 µM]	0.8	5.8	16.4	2.0
CC(OC(=O)c1ccc(Cl)nc1)C(=O)NC1CCCC1 (stereo not drawn)	0.6	.	-4.1	4.4	.	1.5
CCCSc1ccc(-c2nn(-c3ccccc3)cc2/C=C(/C#N)C(=O)N2CCOCC2)cc1	.	0.7	1.0	-23.9	10.5	-1.1
O=C(NCCN1CCCC1)[C@H]1N[C@H]2c3ccc(-c4ccccc4)c(=O)n3C[C@H]2[C@@H]1CO	-0.3	5.3[16.7 µM]	-11.7	-1.7	85.0*	-0.9
CCCCc1c(Cc2cccc(F)c2)ncn1CCc1ccccc1OC	0.0	.	0.9	123.5*	-3.6	0.8
O=C(C1CCOCC1)N1CC(=O)N2[C@H](CO)[C@H](c3ccc(-c4cccnc4)cc3)[C@@H]2C1	0.2	.	4.1	8.3	-5.4	1.0
C[C@H](CO)N1C[C@H](C)[C@H](CN(C)C(=O)CCC(F)(F)F)OCCCC[C@H](C)Oc2ccc(NC(=O)c3ccccc3)cc2C1=O	-0.2	4.7[16.7 µM]	-8.6	-9.3	21.0*	-0.8
CO[C@@H]1CN(C)C(=O)c2cc(NC(C)=O)ccc2OC[C@@H](C)N(C(=O)CC2CC2)C[C@H]1C	.	-13.2[16.7 µM]	-1.1	.	27.1*	2.3
COc1ccc(-c2ccc3c(c2)[C@@H]2[C@@H](CCN2C(=O)C2CCOCC2)[C@@H](CO)N3C)cc1	2.9	-10.1[16.7 µM]	.	8.8	115.0*	1.1
